Assay results gathered from unrelated publications.
Compare with care: the assays were run in different laboratories.
SLC10A2: Ileal sodium/bile acid cotransporter (SLC10A2, Homo sapiens, UniProt Q12908)
CDKL3: Cyclin-dependent kinase-like 3 (CDKL3, Homo sapiens, UniProt Q8IVW4)
BRD9: Bromodomain-containing protein 9 (BRD9, Homo sapiens, UniProt Q9H8M2)
SETD7: Histone-lysine N-methyltransferase SETD7 (SETD7, Homo sapiens, UniProt Q8WTS6)
PIP4K2A: Phosphatidylinositol 5-phosphate 4-kinase type-2 alpha (PIP4K2A, Homo sapiens, UniProt P48426)
PHIP BD2: PHIP, BD2 (Homo sapiens, UniProt Q8WWQ0)
Methionyl-tRNA synthetase, putative: Methionyl-tRNA synthetase, putative (Trypanosoma brucei brucei, UniProt Q38C91)
ACVR2A: Activin receptor type-2A (ACVR2A, Homo sapiens, UniProt P27037)

Compound	target	assay	test system	conditions	quantity	value
COc1cc(Cl)c(C(=O)N[C@@H](CN[C@H]2CC[C@@H](N)CC2)Cc2ccc(C#N)cc2)cc1-c1ccc(CN[C@H](C)c2ccc(C)cc2)o1	Serine/threonine-protein kinase 35 (STK35, Homo sapiens, UniProt Q8TDR2)	enzyme activity, inhibitor		1 µM	remaining activity	98%
COc1cc2ncnc(Nc3ccc(F)c(Cl)c3)c2cc1OCCCN1CCOCC1	SLC10A2	transporter uptake, inhibitor, radiometric		1 mM	inhibition	< 10%
Cc1ccc(C(=O)Nc2ccc(CN3CCN(C)CC3)c(C(F)(F)F)c2)cc1C#Cc1cnc2cccnn12	CDKL3	enzyme activity		23.5 nM	remaining activity	26%
NS(=O)(=O)c1ccc(Nc2nc(-c3ccc(F)cc3)c3ccccc3n2)cc1	BRD9	binding, competition with immobilised ligand		1 µM	remaining binding	81%
O=c1c(-c2cc(O)c(O)c(O)c2)coc2cc(O)c(O)c(O)c12	SETD7	cell-free assay		10 µM	inhibition	34%
CC(C(=O)O)c1cccc(C(=O)c2ccccc2)c1 (stereo not drawn)	SLC10A2	transporter uptake, inhibitor, radiometric		1 mM	inhibition	44%
O=C(O)C1=CC(=C(c2ccc(O)c(C(=O)O)c2)c2ccc(O)c(C(=O)O)c2)C=CC1=O	SETD7	cell-free assay		10 µM	inhibition	100%
Cc1cc(NC(=O)c2cccc3cc(-c4cccc5[nH]nc(N)c45)ccc23)ccc1F	PIP4K2A	enzyme activity, inhibitor		0.1 µM	activity vs control	98%
Cc1cnc(Nc2ccc(OCCN3CCCC3)cc2)nc1Nc1cccc(S(=O)(=O)NC(C)(C)C)c1	PHIP BD2	thermal stability, DSF		10 µM	ΔTm	0.6 °C
C[C@@H]1C[C@H]2[C@@H]3CCC4=CC(=O)C=C[C@]4(C)[C@@]3(F)[C@@H](O)C[C@]2(C)[C@@]1(O)C(=O)CO	SLC10A2	transporter uptake, inhibitor, radiometric		1 mM	inhibition	< 10%
Nc1ccn([C@H]2C[C@H](O)[C@@H](COP(=O)(O)OP(=O)(O)OP(=O)(O)O)O2)c(=O)n1	DNA polymerase lambda (POLL, Homo sapiens, UniProt Q9UGP5)	enzyme activity, substrate			Km	0.016 µM
CN(CCNCc1cc(Cl)cc(Cl)c1)c1nc2nc(Cl)ccc2[nH]1	Methionyl-tRNA synthetase, putative	thermal stability, DSF		100 µM	ΔTm	18.4 °C
Nc1ncnc2occ(-c3ccc(NC(=O)Nc4cc(C(F)(F)F)ccc4F)cc3)c12	CDKL3	cell-free assay		20 µM	remaining signal	0.8%
CN1CCN(c2ccc([N+](=O)[O-])cc2NC(=O)c2ccccc2)CC1	WD repeat-containing protein 5 (WDR5, Homo sapiens, UniProt P61964)	thermal stability, DSF		100 µM	ΔTm	3.8 °C
Oc1ccc(-c2nc(-c3ccncc3)c(-c3ccc(F)cc3)[nH]2)cc1	BRD9	thermal stability, DSF		10 µM	ΔTm	0.31 °C
Cn1c2c(c3ccc(Cl)c(Cl)c31)C(C#N)C1(CCN(C(=O)OC(C)(C)C)CC1)NC2=O (racemic)	ACVR2A	thermal stability, DSF		10 µM	ΔTm	0 °C
CC(=O)N[C@H]1CSSC[C@@H](C(=O)N[C@@H](Cc2c[nH]c3ccccc23)C(N)=O)NC(=O)[C@H](Cc2ccccc2)NC(=O)[C@H](CCCNC(=N)N)NC1=O	Melanocortin receptor 5 (MC5R, Homo sapiens, UniProt P33032)	cAMP, agonist	HEK293	3 min	Emax	0%
Cc1cnc(NC2CCOCC2)nc1-n1cnc(C(=O)NC(CN)c2cc(F)cc(Cl)c2)c1 (stereo not drawn)	PIP4K2A	enzyme activity, inhibitor, radiometric		1 µM	remaining activity	102%
Cn1c2c(c3ccc(Cl)c(Cl)c31)C(C#N)C1(CCNCC1)NC2=O (racemic)	ACVR2A	thermal stability, DSF		10 µM	ΔTm	0 °C
O=C(Cc1cc(Cl)cc(Cl)c1)N1CCCC(c2nc3cc(Cl)c(F)cc3[nH]2)C1 (stereo not drawn)	Methionyl-tRNA synthetase, putative	thermal stability, DSF		100 µM	ΔTm	7 °C
C[S+]([O-])c1ccc(-c2nc(-c3ccncc3)c(-c3ccc(F)cc3)[nH]2)cc1 (stereo not drawn)	PHIP BD2	thermal stability, DSF		10 µM	ΔTm	1.14 °C
